Reference: ChEMBL document CHEMBL1129499, “Azole endothelin antagonists. 3. Using delta log P as a tool to improve absorption” (J Med Chem, 1996)

What was measured:
[1] = Partition coefficient by standard shake-flask techniquesat 37 C, using octanol and cyclohexane; format: physicochemical
Procedure, shortened: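 Shake-flask partitioning at 37 °C. About 1 mg of compound dissolved in 4.5 mL 0.05 M PIPES, pH 6.5. Aqueous aliquot shaken 2 h with an equal volume of octanol (H-bonding) or cyclohexane (non-H-bonding), then centrifuged. Both phases assayed by HPLC. Delta log P is derived from the octanol and cyclohexane log D values. Mean of at least two determinations.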

[2] = logD (pH 6.5); settings: buffer
[3] = Total absorption was estimated by area under curve (AUC) after intraduodenal administration in rat; set-up: concentration or dose not given beside the values; settings: in vivo, id
[4] = target: T1, Endothelin-1 receptor (Homo sapiens, UniProt P25101); assay: Inhibitory activity was evaluated against human Endothelin A receptor
T1 sequence (P25101 whole entry): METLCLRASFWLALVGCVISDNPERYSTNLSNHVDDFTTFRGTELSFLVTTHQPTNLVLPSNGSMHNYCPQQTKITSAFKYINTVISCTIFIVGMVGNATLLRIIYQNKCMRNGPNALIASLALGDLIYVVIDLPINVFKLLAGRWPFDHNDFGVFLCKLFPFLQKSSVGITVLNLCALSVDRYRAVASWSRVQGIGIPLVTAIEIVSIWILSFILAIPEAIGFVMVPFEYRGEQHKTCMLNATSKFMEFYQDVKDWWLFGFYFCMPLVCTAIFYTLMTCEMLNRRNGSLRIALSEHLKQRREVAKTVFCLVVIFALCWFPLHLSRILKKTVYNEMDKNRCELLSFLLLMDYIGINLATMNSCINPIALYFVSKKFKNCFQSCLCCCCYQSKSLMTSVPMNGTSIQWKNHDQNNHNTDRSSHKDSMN
Procedure, shortened: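 Human ETA or ETB receptors expressed in CHO cells. Binding inhibition tested at 11 concentrations from 10⁻¹⁰ to 10⁻⁵ M, in duplicate.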

[5] = target: T2, Endothelin receptor type B (Homo sapiens, UniProt P24530); assay: Inhibitory activity was evaluated against human Endothelin B receptor
T2 sequence (P24530 whole entry): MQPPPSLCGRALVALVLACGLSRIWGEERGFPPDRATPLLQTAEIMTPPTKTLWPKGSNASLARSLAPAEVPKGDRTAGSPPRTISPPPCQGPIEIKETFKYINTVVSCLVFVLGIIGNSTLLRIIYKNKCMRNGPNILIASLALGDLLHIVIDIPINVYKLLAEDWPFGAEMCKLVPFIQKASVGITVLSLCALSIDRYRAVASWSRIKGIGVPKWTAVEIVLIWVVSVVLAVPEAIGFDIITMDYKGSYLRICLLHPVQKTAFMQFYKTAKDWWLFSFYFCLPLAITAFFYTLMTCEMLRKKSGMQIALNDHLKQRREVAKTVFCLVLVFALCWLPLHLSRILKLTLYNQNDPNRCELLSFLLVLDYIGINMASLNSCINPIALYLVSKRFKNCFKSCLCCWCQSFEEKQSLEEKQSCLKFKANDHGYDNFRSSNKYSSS
Procedure, shortened: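 Human ETA or ETB receptors expressed in CHO cells. Binding inhibition tested at 11 concentrations from 10⁻¹⁰ to 10⁻⁵ M, in duplicate. IC50 is the mean of at least 2 measurements (n = 2).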

[6] = Oral bioavailability of compound at a dose of 10 mg/kg was determined in rat; format: ADME, organism-based; settings: in vivo
Procedure, shortened: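 Male Sprague-Dawley rats, n = 4 per group. 10 mg/kg given by gavage or as a slow iv bolus into the jugular vein, 10 mg/mL in ethanol–propylene glycol–D5W (20:30:50) with 1 equiv NaOH. Tail-vein plasma sampled up to 12 h and assayed by HPLC after extraction. F is the dose-corrected ratio of oral to iv AUC0–∞.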

SMILES: COc1cccc(Oc2c(NS(=O)(=O)c3ccc(C(C)(C)C)cc3)ncnc2OCCO)c1
- delta Log P [1]: 2.37
- logD [2]: 1.98

SMILES: Cc1[nH]c([C@@H](Cc2cn(C)c3ccccc23)NC(=O)[C@H](CC(C)C)NC(=O)NC2CCCCC2)nc1C(=O)O
- delta Log P [1]: 5.92
- AUC [3]: 4.33 ng·h/mL
- IC50 [4]: 11 nM
- IC50 [5]: 34 µM

SMILES: Cc1oc([C@@H](Cc2cn(C)c3ccccc23)NC(=O)[C@H](CC(C)C)NC(=O)N(C)C2CCCCC2)nc1C(=O)O
- delta Log P [1]: 4.05
- AUC [3]: 833 ng·h/mL
- IC50 [4]: 25 nM
- IC50 [5]: > 100 µM

SMILES: Cc1[nH]c([C@@H](Cc2cn(C)c3ccccc23)NC(=O)[C@H](CC(C)C)NC(=O)CC2CCCCC2)nc1C(=O)O
- delta Log P [1]: 5.66
- IC50 [4]: 470 nM
- IC50 [5]: > 90 µM

SMILES: Cc1[nH]c([C@@H](Cc2cn(C)c3ccccc23)NC(=O)[C@H](CC(C)C)OC(=O)NC2CCCCC2)nc1C(=O)O
- delta Log P [1]: > 6.1
- AUC [3]: 347 ng·h/mL
- IC50 [4]: 9.3 nM
- IC50 [5]: 54 µM

SMILES: Cc1oc([C@@H](Cc2cn(C)c3ccccc23)NC(=O)[C@H](CC(C)C)OC(=O)N(C)C2CCCCC2)nc1C(=O)O
- delta Log P [1]: 3.82
- AUC [3]: 1840 ng·h/mL
- IC50 [4]: 4.6 nM
- bioavailability [6]: 13.5%
- IC50 [5]: 90 µM

SMILES: Cc1oc([C@@H](Cc2cn(C)c3ccccc23)NC(=O)[C@H](CC(C)C)NC(=O)CC2CCCCC2)nc1C(=O)O
- delta Log P [1]: 3.78
- IC50 [5]: > 100 µM

SMILES: Cc1oc([C@@H](Cc2cn(C)c3ccccc23)NC(=O)[C@H](CC(C)C)OC(=O)NC2CCCCC2)nc1C(=O)O
- delta Log P [1]: 4.04
- AUC [3]: 815 ng·h/mL
- IC50 [4]: 21 nM
- IC50 [5]: 48 µM

SMILES: Cc1oc([C@@H](Cc2cn(C)c3ccccc23)NC(=O)[C@@H](CC(=O)NC2CCCCC2)CC(C)C)nc1C(=O)O
- delta Log P [1]: 3.82
- AUC [3]: 292 ng·h/mL
- IC50 [4]: 310 nM
- IC50 [5]: > 100 µM

SMILES: Cc1oc([C@@H](Cc2cn(C)c3ccccc23)NC(=O)[C@H](CC(C)C)NC(=O)OC2CCCCC2)nc1C(=O)O
- delta Log P [1]: 4.66
- AUC [3]: 1360 ng·h/mL
- IC50 [4]: 41 nM
- IC50 [5]: > 100 µM

SMILES: Cc1[nH]c([C@@H](Cc2cn(C)c3ccccc23)NC(=O)[C@@H](CC(=O)NC2CCCCC2)CC(C)C)nc1C(=O)O
- delta Log P [1]: > 6.2
- AUC [3]: 81.7 ng·h/mL
- IC50 [4]: 29 nM
- IC50 [5]: > 100 µM

SMILES: Cc1[nH]c([C@@H](Cc2cn(C)c3ccccc23)NC(=O)[C@H](CC(C)C)N(C)C(=O)NC2CCCCC2)nc1C(=O)O
- delta Log P [1]: > 6
- AUC [3]: 247 ng·h/mL
- IC50 [4]: 22 nM
- IC50 [5]: > 100 µM

SMILES: Cc1[nH]c([C@@H](Cc2cn(C)c3ccccc23)NC(=O)[C@H](CC(C)C)NC(=O)OC2CCCCC2)nc1C(=O)O
- delta Log P [1]: > 6.2
- AUC [3]: 168 ng·h/mL
- IC50 [4]: 76 nM
- IC50 [5]: > 100 µM

SMILES: Cc1oc([C@@H](Cc2cn(C)c3ccccc23)NC(=O)[C@H](CC(C)C)OC(=O)OC2CCCCC2)nc1C(=O)O
- delta Log P [1]: 3.71
- AUC [3]: 1760 ng·h/mL
- IC50 [4]: 17 nM
- IC50 [5]: 79 µM

SMILES: Cc1oc([C@@H](Cc2cn(C)c3ccccc23)NC(=O)[C@H](CC(C)C)N(C)C(=O)NC2CCCCC2)nc1C(=O)O
- delta Log P [1]: 4.59
- AUC [3]: 983 ng·h/mL
- IC50 [4]: 450 nM
- IC50 [5]: > 100 µM

SMILES: Cc1[nH]c([C@@H](Cc2cn(C)c3ccccc23)NC(=O)[C@H](CC(C)C)NC(=O)N(C)C2CCCCC2)nc1C(=O)O
- delta Log P [1]: 5.4
- AUC [3]: 103 ng·h/mL
- IC50 [4]: 1.8 nM
- IC50 [5]: 20 µM

SMILES: CCCN(Cc1ccc(-c2ccccc2-c2nnn[nH]2)cc1)c1ncccc1C(=O)O
- delta Log P [1]: 2.45
- logD [2]: -0.85

SMILES: Cc1oc([C@@H](Cc2cn(C)c3ccccc23)NC(=O)[C@H](CC(C)C)NC(=O)NC2CCCCC2)nc1C(=O)O
- delta Log P [1]: > 6.1
- AUC [3]: 193 ng·h/mL
- IC50 [4]: 220 nM
- IC50 [5]: > 100 µM

SMILES: Cn1c(=O)c2[nH]cnc2n(C)c1=O.O [THEOPHYLLINE]
- delta Log P [1]: 1.53
- logD [2]: -0.12
